# Source: ChEMBL document CHEMBL4715841, “Discovery of dihydropyrazino-benzimidazole derivatives as metabotropic glutamate receptor-2 (mGluR2) positive allosteric modulators (PAMs)” (Eur J Med Chem, 2020)
# Target: Cytochrome P450 2C19 (Homo sapiens, UniProt P33261)
# Assay: Inhibition of CYP2C19 (unknown origin)
# Assay type: ADME
# How it was run: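 Isoform-specific CYP450 inhibition, reported as IC50 in µM.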
# Cytochrome P450 2C19, sequence (P33261 whole entry): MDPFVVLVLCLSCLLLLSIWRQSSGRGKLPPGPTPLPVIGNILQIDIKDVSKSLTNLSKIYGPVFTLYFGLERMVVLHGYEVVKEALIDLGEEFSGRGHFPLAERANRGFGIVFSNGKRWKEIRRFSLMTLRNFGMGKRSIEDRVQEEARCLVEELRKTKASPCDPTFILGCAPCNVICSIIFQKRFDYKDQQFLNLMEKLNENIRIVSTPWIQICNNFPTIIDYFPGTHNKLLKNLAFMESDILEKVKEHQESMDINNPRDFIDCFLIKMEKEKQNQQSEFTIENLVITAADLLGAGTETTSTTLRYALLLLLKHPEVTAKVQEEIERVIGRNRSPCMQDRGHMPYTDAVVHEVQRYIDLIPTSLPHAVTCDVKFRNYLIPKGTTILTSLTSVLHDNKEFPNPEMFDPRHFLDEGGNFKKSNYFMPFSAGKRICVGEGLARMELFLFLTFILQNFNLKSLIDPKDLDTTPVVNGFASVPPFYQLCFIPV
row,IC50,SMILES
1,> 10 µM,O=C1c2nc3ccccc3n2CCN1CCCCOc1ccc(OC(F)(F)F)cc1

# Target: Metabotropic glutamate receptor 2 (Homo sapiens, UniProt Q14416)
# Sequence (Q14416 whole entry): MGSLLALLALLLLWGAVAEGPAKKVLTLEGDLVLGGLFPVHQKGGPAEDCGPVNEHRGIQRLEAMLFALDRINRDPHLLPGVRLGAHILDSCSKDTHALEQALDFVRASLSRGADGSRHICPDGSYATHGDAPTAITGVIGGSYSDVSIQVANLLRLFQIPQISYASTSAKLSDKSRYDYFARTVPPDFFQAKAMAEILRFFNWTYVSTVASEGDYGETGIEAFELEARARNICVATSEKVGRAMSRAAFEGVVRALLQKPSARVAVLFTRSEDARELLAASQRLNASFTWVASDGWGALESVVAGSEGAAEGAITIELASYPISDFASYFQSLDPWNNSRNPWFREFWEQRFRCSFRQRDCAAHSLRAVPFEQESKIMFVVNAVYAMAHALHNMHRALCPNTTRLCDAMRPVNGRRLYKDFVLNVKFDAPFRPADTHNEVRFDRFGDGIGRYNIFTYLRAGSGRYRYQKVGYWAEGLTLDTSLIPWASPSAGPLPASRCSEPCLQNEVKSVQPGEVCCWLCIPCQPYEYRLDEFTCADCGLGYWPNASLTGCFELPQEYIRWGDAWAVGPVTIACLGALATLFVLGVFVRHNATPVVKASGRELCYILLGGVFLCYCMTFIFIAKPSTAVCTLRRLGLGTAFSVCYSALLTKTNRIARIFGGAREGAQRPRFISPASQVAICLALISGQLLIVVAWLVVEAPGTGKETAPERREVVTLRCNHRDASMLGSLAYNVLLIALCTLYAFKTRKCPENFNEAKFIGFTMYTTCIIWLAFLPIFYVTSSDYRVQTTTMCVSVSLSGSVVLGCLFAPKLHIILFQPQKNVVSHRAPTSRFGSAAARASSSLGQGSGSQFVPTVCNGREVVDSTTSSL
row,EC50,SMILES
1,870 nM,COc1ccccc1C1CCN(Cc2nc3ccccc3n2C)CC1
2,90 nM,O=C1c2nc3ccccc3n2CCN1CCCOc1ccc(Cl)c(Cl)c1
3,2280 nM,COc1ccc(CCCCN2CCn3c(nc4ccccc43)C2)cc1
4,130 nM,Cn1c(CN2CCC(c3ccccc3F)CC2)nc2ccccc21
5,550 nM,Clc1ccc(SCCCN2CCn3c(nc4ccccc43)C2)cc1
6,540 nM,Fc1cc(Cl)ccc1CCCCN1CCn2c(nc3ccccc32)C1
7,50 nM,O=C1c2nc3ccccc3n2CCN1CCCCOc1ccc(F)cc1F
8,70 nM,Clc1ccc(OCCCN2CCn3c(nc4ccccc43)C2)cc1Cl
9,50 nM,O=C1c2nc3ccccc3n2CCN1CCCCOc1ccc(F)cc1Br
10,540 nM,Fc1ccc(OCCCN2CCn3c(nc4ccccc43)C2)cc1F
11,90 nM,Cc1ccccc1OCCCCN1CCn2c(nc3ccccc32)C1=O
12,1210 nM,COc1ccc(CCCCN2CCn3c(nc4ccccc43)C2)c(F)c1
13,260 nM,c1ccc(SCCCN2CCn3c(nc4ccccc43)C2)cc1
14,40 nM,O=C1c2nc3ccccc3n2CCN1CCCCOc1ccc(C(F)(F)F)cc1
15,130 nM,c1ccc(CCCCCN2CCn3c(nc4ccccc43)C2)cc1
16,90 nM,Fc1ccc(SCCCN2CCn3c(nc4ccccc43)C2)cc1F
17,970 nM,Fc1cc(C(F)(F)F)ccc1CCCCN1CCn2c(nc3ccccc32)C1
18,270 nM,Brc1ccc(SCCCN2CCn3c(nc4ccccc43)C2)cc1
19,420 nM,c1ccc(CCCCN2CCn3c(nc4ccccc43)C2)cc1
20,2430 nM,Cc1ccc(CCN2CCn3c(nc4ccccc43)C2)cc1
21,320 nM,Fc1ccc(SCCCN2CCn3c(nc4ccccc43)C2)cc1
22,2400 nM,N#Cc1ccc(CCCCN2CCn3c(nc4ccccc43)C2)cc1
23,70 nM,O=C1c2nc3ccccc3n2CCN1CCCCOc1ccc(Cl)cc1
24,340 nM,Fc1ccc(CCCCN2CCn3c(nc4ccccc43)C2)c(F)c1
25,4700 nM,Fc1cccc(CCN2CCn3c(nc4ccccc43)C2)c1
26,350 nM,Fc1ccc(SCCCN2CCn3c(nc4ccccc43)C2)c(F)c1
27,170 nM,Fc1ccc(OCCCN2CCn3c(nc4ccccc43)C2)cc1Cl
28,2740 nM,COc1ccc(CCN2CCn3c(nc4ccccc43)C2)cc1
